MrgX1 antagonist: antagonists of human MrgX1 receptor; Q96LB2; MRGX1-HEK293 calcium flux, Fluo-4, BAM8-22 antagonism; hits give low values; B-score at 10 µM; 1.3% of 310,000 active;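 active = calcium-response B-score plate-corrected more than 3 library SD below zero, starting fluorescence within 5 deviations, no agonist response on first addition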;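 also: peak minus trough fluorescence over baseline after final BAM8-22 challenge near maximal dose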
Target sequence (Q96LB2 whole entry, looked up): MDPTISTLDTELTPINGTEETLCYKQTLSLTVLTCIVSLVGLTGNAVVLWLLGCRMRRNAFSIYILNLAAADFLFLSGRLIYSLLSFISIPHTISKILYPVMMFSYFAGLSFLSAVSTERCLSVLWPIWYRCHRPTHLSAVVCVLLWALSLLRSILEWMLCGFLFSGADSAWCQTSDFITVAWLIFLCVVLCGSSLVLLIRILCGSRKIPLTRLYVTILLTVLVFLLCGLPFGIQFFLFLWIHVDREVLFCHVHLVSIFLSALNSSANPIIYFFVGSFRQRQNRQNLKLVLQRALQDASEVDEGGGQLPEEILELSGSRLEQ
RGS4 inh: human RGS4 inhibition. AID 463165. 0.45% of 310,000 active. HEK293 M3R/RGS4 inducible, Fluo-4 calcium flux; hits give high values; triggered by carbachol at its EC20. P49798. B-score at 10 µM;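 active = B-score, a plate-corrected calcium signal, over three deviations above library mean, with baseline fluorescence within five deviations of library mean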;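 also: RGS4 expression induced by doxycycline in cells with stable M3 receptor; B-score is computed from the integrated fluorescence ratio over baseline after carbachol; higher B-score means a larger calcium signal and so more RGS4 inhibition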
Target sequence (P49798 whole entry, looked up): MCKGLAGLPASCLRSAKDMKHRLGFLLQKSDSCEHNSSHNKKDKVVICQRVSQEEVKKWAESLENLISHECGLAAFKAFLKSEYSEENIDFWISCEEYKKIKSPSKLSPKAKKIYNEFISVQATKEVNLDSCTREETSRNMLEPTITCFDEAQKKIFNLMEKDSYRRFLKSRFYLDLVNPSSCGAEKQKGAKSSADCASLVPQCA
RGS4 pot: RGS4 potentiation or activation; HEK293 M3R/inducible RGS4, carbachol calcium flux Fluo4; hits give low values; B-score at 10 µM; 0.92% of 310,000 active;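 active = B-score of the integrated calcium signal more than 4 SD below the library mean, with starting fluorescence not abnormally high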;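 also: negative B-score means reduced calcium response which marks RGS4 activation or potentiation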
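Also added: carbachol at ECmax as muscarinic agonist stimulus; Assay system: HEK293 cells with stable M3R and inducible RGS4; Timing: overnight RGS4 induction, 30 min dye load 37 °C, 20 min compound RT; Measured by: Fluo4-AM (2 µM) calcium-flux fluorescence, kinetic read.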
MrgX1 PAM: allosterically activates human MrgX1 receptor signaling; B-score at 10 µM; 0.63% of 310,000 active; Q96LB2; MrgX1-HEK293, Fluo-4 calcium flux, FDSS; hits give high values;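 active = plate-corrected calcium response at least 3 library SD above typical, normal starting fluorescence, not activating the receptor alone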;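 also: compound read alongside a low EC10 to EC30 dose of BAM8-22 agonist; peak minus trough fluorescence over baseline measured at the second addition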
MrgX1 ag: human MrgX1 receptor agonism, primary screen; MrgX1-HEK293 cells, Fluo-4 calcium fluorescence, agonist mode; hits give high values; B-score at 10 µM; 0.44% of 310,000 active;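 active = calcium response B-score plate-corrected fluorescence ratio at least 3 library SD, with starting fluorescence B-score inside 5 SD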
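times = overnight plating, then 30 min 37 °C plus 30 min room-temperature dye loading | assay system = stable human MrgX1 HEK293 cell line | input = fifteen thousand cells per well | signal = kinetic calcium dye fluorescence, Fluo-4 NW | dosing = compound delivered in addition one of three | read-out = B-scored fluorescence response ratio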
MrgX1 antag conf: confirmation of human MrgX1 receptor antagonists | shares compounds with MrgX1 antagonist | MrgX1-HEK293, BAM8-22 calcium flux, Fluo-4; hits give low values | remaining BAM8-22 calcium response % of control (hits give low values), % at 10 µM | 19% of 2,300 active | AID 602420;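 active = remaining agonist calcium response no higher than 100% minus 3 SD of agonist-only control wells, with starting fluorescence near control levels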;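 also: agonist BAM8-22 given at a near maximal EC90 to ECmax level; peak minus minimum fluorescence divided by baseline after agonist addition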
HEK293 Ca flux: activity in parental HEK293 cells lacking MrgX1; shares compounds with MrgX1 antagonist; Fluo-4 calcium fluorescence, FDSS; fluorescence ratio F(max-min)/F0 at 10 µM; 2% of 4,000 active; AID 624111;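 active = duplicate-averaged calcium fluorescence ratio at least three times the standard deviation of buffer wells, a nonspecific response in parental cells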
HEK293 Ca counter: activity in parental HEK293 cells without MrgX1 | shares compounds with MrgX1 antagonist | parental HEK293 calcium flux, Fluo-4 fluorescence ratio; hits give high values | fluorescence ratio F(max-min)/F0 at 10 µM | 0.4% of 4,000 active | AID 624114;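 active = calcium fluorescence ratio, averaged over duplicates, at least 3 SD of the buffer-well ratio, meaning a nonspecific response in receptor-free cells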;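 also: untransfected parental HEK293 lacking MrgX1 used as counterscreen for MrgX1 allosteric activators; fluorescence change taken during the second addition on a kinetic imager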
HEK293 Ca cntr2: activity in parental HEK293 cells lacking MrgX1 receptor; shares compounds with MrgX1 antagonist; Fluo-4 calcium fluorescence (FDSS); hits give high values; fluorescence ratio F(max-min)/F0 at 10 µM; 8.7% of 4,000 active; AID 624115;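 active = calcium fluorescence ratio at least three times the spread of buffer wells, meaning a non-specific response in parental cells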
Each line names hits and unclear results; the compound was inactive in the other large screens (follow-up assays come after a bar, where shown). An excerpt weighted towards active compounds, which were near 3.5% of everything screened.

COc1ccc2[nH]c3c(c2c1)CCNC3C1CC=C(C)CC1 (centres undefined)	MrgX1 antagonist -8.9 | MrgX1 antag conf inactive | HEK293 Ca flux inactive | HEK293 Ca counter inactive | HEK293 Ca cntr2 inactive
COc1ccc(-c2cc(-c3ccccc3)c(C#N)c(SCC(=O)O)n2)cc1	none
CC1CCN(C2=NC(=O)/C(=C/c3cn(-c4ccccc4)nc3-c3cccc(S(=O)(=O)N(C)C)c3)S2)CC1	none
COc1ccccc1NS(=O)(=O)c1cc(C(=O)NCc2ccncc2)ccc1C	none
CCCn1c(-c2nonc2N)nc2ccccc21	MrgX1 antagonist -8.3 | MrgX1 antag conf inactive | HEK293 Ca flux inactive | HEK293 Ca counter inactive | HEK293 Ca cntr2 inactive
COc1ccc2oc(C(=O)OCC(=O)Nc3ccccc3)c(C)c2c1	none
COc1ccc(-c2c(C#N)c(N)nc3c2c(=O)n(C)c(=O)n3C)cc1Cl	MrgX1 antagonist -8.3 | MrgX1 antag conf inactive | HEK293 Ca flux inactive | HEK293 Ca counter inactive | HEK293 Ca cntr2 inactive
O=C(Nc1cccnc1)c1ccc(COc2ccccc2Br)cc1	MrgX1 antagonist -7.4 | MrgX1 antag conf inactive | HEK293 Ca flux inactive | HEK293 Ca counter inactive | HEK293 Ca cntr2 inactive
COc1ccc(S(=O)(=O)Nc2ccccc2)cc1	none
CCC(OCC(O)CN1CCCCC1)c1ccccc1 (centres undefined)	none
O=C(CN1C(=O)NC2(CCCC2)C1=O)Nc1ccccc1	none
O=C(NCc1cn2ccsc2n1)c1cccc(C(F)(F)F)c1	none
Cc1cccc(-n2ccnc2SCC(=O)Nc2nnc(C)s2)c1	MrgX1 antagonist -7.7 | MrgX1 antag conf inactive | HEK293 Ca flux inactive | HEK293 Ca counter inactive | HEK293 Ca cntr2 inactive
Cc1ccc(-c2nc3cccnc3o2)cc1NC(=O)COc1ccc(C(C)(C)C)cc1	MrgX1 antagonist -12, RGS4 pot -8.2 | MrgX1 antag conf 83% | HEK293 Ca flux inactive | HEK293 Ca counter inactive | HEK293 Ca cntr2 inactive
O=C(NCCc1ccccc1)C1CCN(C(=O)NCc2ccccc2)CC1	MrgX1 antagonist -11.3 | MrgX1 antag conf inactive | HEK293 Ca flux inactive | HEK293 Ca counter inactive | HEK293 Ca cntr2 inactive
Cc1cccc(COc2ccccc2C(=O)NC2CCC(O)CC2)c1 (centres undefined)	MrgX1 antagonist -10 | MrgX1 antag conf inactive | HEK293 Ca flux inactive | HEK293 Ca counter inactive | HEK293 Ca cntr2 inactive
CN(Cc1ccccc1F)Cc1cc(=O)oc2cc(O)c(Cl)cc12	none
Cc1ccc2[nH]c3c(N4CCN(Cc5ccccc5)CC4)ncnc3c2c1	MrgX1 antagonist -6.2 | MrgX1 antag conf 65% | HEK293 Ca flux inactive | HEK293 Ca counter inactive | HEK293 Ca cntr2 inactive
Cc1ccc(-c2nnc(CSc3nnc(C)s3)o2)cc1	MrgX1 antagonist -5.9 | MrgX1 antag conf inactive | HEK293 Ca flux inactive | HEK293 Ca counter inactive | HEK293 Ca cntr2 inactive
CCOc1ccc(C(NC(C)=O)c2ccc(OC)c(OC)c2)cc1 (centres undefined)	MrgX1 antagonist -4.9 | MrgX1 antag conf inactive | HEK293 Ca flux inactive | HEK293 Ca counter inactive | HEK293 Ca cntr2 inactive
CN1CCN(CCC=C2c3ccccc3Sc3ccc(S(=O)(=O)N(C)C)cc32)CC1	none (no result: RGS4 inh, RGS4 pot)
CC(=O)CSc1ccc(-c2nc3cc(C)c(C)cc3[nH]2)cn1	none
CCOC(=O)c1cnc(-n2nc(C)cc2C)nc1NC1CCCC1	MrgX1 antagonist -4.7 | MrgX1 antag conf inactive | HEK293 Ca flux inactive | HEK293 Ca counter inactive | HEK293 Ca cntr2 inactive
CCOC(=O)c1[nH]c2ccc(OC)cc2c1NC(=O)C(C)N1CCSCC1 (centres undefined)	none (no result: MrgX1 antagonist, MrgX1 PAM, MrgX1 ag)
Cc1ccc(S(=O)(=O)N2CCN(CC(O)c3ccccc3)CC2)cc1C (centres undefined)	MrgX1 antagonist -5 | MrgX1 antag conf inactive | HEK293 Ca flux inactive | HEK293 Ca counter inactive | HEK293 Ca cntr2 inactive
CCc1ccc(CN2CCC(Oc3ccc(C(=O)N4CCCC4)cc3)CC2)cc1	none
Cc1cccc(COc2ccc(/C=C3/C(=O)N(C)C(=S)N3C)cc2)c1	none
O=S1(=O)N=C2CCCCCN2C(c2ccccc2)N1 (centres undefined)	MrgX1 antagonist -4.6 | MrgX1 antag conf 85% | HEK293 Ca flux inactive | HEK293 Ca counter inactive | HEK293 Ca cntr2 inactive
CCOC(=O)CCc1c(C)nc2cc(C3CCCN(C(=O)OC(C)(C)C)C3)[nH]n2c1=O (centres undefined)	MrgX1 antagonist -5.4 (no result: RGS4 inh, RGS4 pot) | MrgX1 antag conf inactive | HEK293 Ca flux inactive | HEK293 Ca counter inactive | HEK293 Ca cntr2 inactive
OC(CNCc1ccc(F)cc1)(c1ccc(F)cc1)c1ccc(F)cc1	none
Cn1c(C(=O)N2CCC(C(N)=O)CC2)cc2cc(Cl)ccc21	MrgX1 antagonist -6.11 | MrgX1 antag conf inactive | HEK293 Ca flux inactive | HEK293 Ca counter inactive | HEK293 Ca cntr2 inactive
CCOc1ccc(NC(=S)N2CCC(C(N)=O)CC2)cc1	none
Cc1ccc(NC(=S)NCCSc2ccc(Cl)cc2)c(C)c1	MrgX1 antagonist -6.3 | MrgX1 antag conf inactive | HEK293 Ca flux inactive | HEK293 Ca counter inactive | HEK293 Ca cntr2 inactive
O=C(Nc1cccc(F)c1)Nc1cccc(Cl)c1	MrgX1 antagonist -5.07 | MrgX1 antag conf 65.2% | HEK293 Ca flux inactive | HEK293 Ca counter inactive | HEK293 Ca cntr2 inactive
C=CCN(CC=C)C(=S)Nc1ccccc1	none
CC(=O)Nc1cccc(NC(=O)Nc2cccc(Cl)c2C)c1	MrgX1 antagonist -5.53 | MrgX1 antag conf inactive | HEK293 Ca flux inactive | HEK293 Ca counter inactive | HEK293 Ca cntr2 inactive
Cc1ccc(Cl)cc1N(C)C(=O)Cn1ncc2c([nH]c3ccccc32)c1=O	none
O=C(CNC(=S)N(Cc1ccccc1F)C1CCCCC1)NCCCN1CCOCC1	none
CCCn1c(CCc2ccccc2)n[nH]c1=S	MrgX1 antagonist -7.5 | MrgX1 antag conf inactive | HEK293 Ca flux inactive | HEK293 Ca counter inactive | HEK293 Ca cntr2 inactive
Cc1ccccc1C(=O)N1CCC(C(=O)NC2CCCC2)CC1	none
CSc1n[nH]c2nc3c(c(=O)n12)C1(CCCC1)Cc1ccccc1-3	MrgX1 antagonist -5.44 | MrgX1 antag conf inactive | HEK293 Ca flux inactive | HEK293 Ca counter inactive | HEK293 Ca cntr2 inactive
COc1ccc(S(=O)(=O)N(C)C)cc1NC(=O)CCCSc1ccccc1	none
COc1cc(NC(=O)CN2C(=O)C(C)N(c3ccc(C)cc3)C2=O)cc(OC)c1 (centres undefined)	MrgX1 antagonist -6.5 | MrgX1 antag conf inactive | HEK293 Ca flux inactive | HEK293 Ca counter inactive | HEK293 Ca cntr2 inactive
O=C(CSc1nnc2c(Cl)cc(Cl)cn12)N1CCN(c2ccc(F)cc2)CC1	none

Source: PubChem BioAssay
